Data on five compounds can be found in paper PMC10993246 (ACS Omega, 2024).

The subject of one series is L929 cells. Nature of the series: Cell proliferation / cytotoxicity MTT assay. Type of series: cell-based. As to conditions: 48 h; for toxicity toward the cells: L929 cells, 10, 25, 50 and 100 μM, IC50 values could not be calculated. An outline of the steps: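 L929 cells were seeded at 0.5 × 10^4 cells per well and held 24 h in complete medium. Fluorescein-labelled and unlabelled test peptides were then added at 10, 25, 50 and 100 μM for 48 h. MTT was applied for 4 h at 37 °C in the dark, formazan was dissolved in DMSO, and A570 was read. % viability = treated/untreated absorbance; mean ± SD; two-way ANOVA.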

Series [1] concerns mouse fibroblast 3T3 cells. The conditions noted are these: cell fixation conditions, ref 36 (Rhee et al.); cited from earlier work.
For the next series, the system named is 3T3 cells. Nature of the series: Membrane penetrability, fixed cells, fluorescence and confocal microscopy. The conditions noted are these: fixed 3T3 cells, 50 μM in PBS, 6 h, 4 °C, confocal microscopy. It is filed as cell-based, mouse.
The conditions of series [2]: ref 43 (Futaki et al.); cited from earlier work.

Residues, ends and D or L forms follow the SMILES beside them.

In the case of `CC(C)C[C@H](NC(=O)[C@H](CO)NC(=O)CNC(=O)[C@@H](N)C(C)C)C(=O)N[C@@H](CCCNC(=N)N)C(=O)O` [VGSLR] (H-VGSLR-OH), the “toxicity toward the cells” value in the series with L929 cells was “did not show any significant toxicity”. Further, in the series with L929 cells (L929 cells), the “cellular viability at 25 and 50 μM compared to 10 μM” value is on record as “increased progressively”.

CSIPPEVKFNPFVYLI [C105Y]: the “localization of the fluorescent-tagged peptide” value in series [1] is reported as “enriched fluorescence signal in the nucleus in addition to being present in the cytoplasm”.

As to FITC-VGSLR, the “cell proliferation compared to the untreated cells” value in the series with L929 cells (L929 cells, 50 μM, absorbance 570 nm, p < 0.0001) is listed as “higher proliferation”. The “cell viability at 100 μM” value in the series on L929 cells (L929 cells, 100 μM) was “reduced viability”. Moreover, in the series on L929 cells, the “toxicity toward the cells” value is on record as “does not show any toxicity”. In the series on L929 cells (L929 cells), the “cellular viability at 25 and 50 μM compared to 10 μM” value was “increased progressively”. Besides, the subcellular localization result with 3T3 cells is “localization of the peptide at the nucleus was more than that in the cytoplasm”.

For GRRRRRRRRRPPQ [R9-TAT], the “localization of CPPs” value in series [2] is “in both the cytoplasm and nucleus”.

Turning to “Tat-(48–60): CPP reported by Futaki et al. (GRKKRRQRRRAHQ; UniProt P04608 48-60, looked up, fragment)”, the “localization of CPPs” value in series [2] is “in both the cytoplasm and nucleus”.
